Results from ChEMBL document CHEMBL3526127, “Absorption, elimination, and metabolism of CS-1036, a novel α-amylase inhibitor in rats and monkeys, and the relationship between gastrointestinal distribution and suppression of glucose absorption” (Drug Metab Dispos, 2013).

Tests used:
[1] = Drug metabolism in rat intestinal […] S9 fractions at 0.42 uCi/ml assessed as metabolite formation in presence of NADPH after 1 hr at 37 degC by LC-MS/MS method; format: ADME, subcellular; conditions: s9, 1 h
[2] = Drug metabolism in human intestinal S9 fractions at 0.42 uCi/ml assessed as metabolite formation in presence of NADPH after 1 hr at 37 degC by LC-MS/MS method; format: ADME, Intestine; conditions: s9, 1 h
[3] = Drug excretion in F344 rat feces at 1 mg/kg, po administered as single dose after 0 to 168 hrs by scintillation counting method; format: ADME, organism-based; design: dose 1 mg/kg, route oral; conditions: in vivo
How it was run: (§1)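 Fasted F344 rats (152–156 g iv via tail vein; 154–159 g oral; n = 4) received [14C]-labelled drug at 1 mg/kg (41.9 µCi/kg). Animals were kept in metabolic cages; urine and feces were collected to 168 h, and expired CO2 was trapped in 2-aminoethanol/2-methoxyethanol (1:1) to 48 h. Samples were counted by liquid scintillation (feces homogenized). Results are % of dose, mean ± S.D.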

[4] = Drug excretion in F344 rat urine at 1 mg/kg, po administered as single dose after 0 to 168 hrs by scintillation counting method; format: ADME, organism-based; design: dose 1 mg/kg, route oral; conditions: in vivo; how it was run: as §1
Rattus norvegicus = assay: Total drug excretion in F344 rat at 1 mg/kg, po administered as single dose after 0 to 168 hrs by scintillation counting method; format: ADME, organism-based; design: dose 1 mg/kg, route oral; conditions: in vivo
How it was run: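 Fasted F344 rats (n = 4) received [14C]-labelled drug at 1 mg/kg (41.9 µCi/kg), iv via tail vein or oral. They were housed in metabolic cages. Urine and feces were collected to 168 h, and expired CO2 was trapped in 2-aminoethanol/2-methoxyethanol to 48 h. Radioactivity was counted by liquid scintillation, feces after homogenization. Results are % of dose.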

Cynomolgus monkey [5] = assay: Drug excretion in cynomolgus monkey assessed as drug level found during cage washing at 3 mg/kg, iv administered as single dose after 0 to 336 hrs by scintillation counting method; format: ADME, organism-based, Macaca fascicularis; design: dose 3 mg/kg, route intravenous; conditions: in vivo
How it was run: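 Fasted cynomolgus monkeys (n = 4) received [14C]-labelled drug at 3 mg/kg, iv via saphenous vein (191 µCi/kg) or orally by stomach catheter (156.5 µCi/kg). Urine, feces and water cage-wash were collected to 336 h. Samples were counted by liquid scintillation; feces were homogenized in 4-fold water. Results are % of dose, mean ± S.D.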

Cynomolgus monkey [6] = assay: Total drug excretion in cynomolgus monkey at 3 mg/kg, iv administered as single dose after 0 to 48 hrs by scintillation counting method; format: ADME, organism-based, Macaca fascicularis; design: dose 3 mg/kg, route intravenous; conditions: in vivo
How it was run: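 Fasted male cynomolgus monkeys (n = 4) were dosed with 14C-labelled drug at 3 mg/kg, iv via saphenous vein (191 µCi/kg) or orally by stomach catheter (156.5 µCi/kg). Urine, feces and cage-wash water were collected to 336 h. Radioactivity was measured by liquid scintillation counting, with feces homogenized in water, and expressed as % of dose.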

[7] = Drug excretion in cynomolgus monkey urine at 3 mg/kg, iv administered as single dose after 0 to 336 hrs by scintillation counting method; format: ADME, organism-based, Macaca fascicularis; design: dose 3 mg/kg, route intravenous; conditions: in vivo
[8] = Ratio of drug level in blood to plasma in cynomolgus monkey after 5 mins; format: ADME, Macaca fascicularis
[9] = Drug excretion in F344 rat urine at 1 mg/kg, po administered as single dose after 0 to 48 hrs by scintillation counting method; format: ADME, organism-based; design: dose 1 mg/kg, route oral; conditions: in vivo; how it was run: as §1
[10] = AUC (0 to infinity) in cynomolgus monkey at 3 mg/kg, po administered as single dose by LC-MS/MS method; format: ADME, organism-based, Macaca fascicularis; design: dose 3 mg/kg, route oral, time infinity; conditions: plasma
How it was run: (§2)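 Fasted male F344 rats (146–185 g) or male cynomolgus monkeys (3.48–4.29 kg), n = 4 per dose, given single iv or oral dose of 0.3, 1.0, 3.0 or 10.0 mg/kg; monkeys dosed with 2-week washouts. Blood sampled to 48 h; plasma stored frozen. LC-MS/MS with deuterated internal standard. Noncompartmental analysis: AUClast by trapezoidal rule; AUC0–inf = AUClast + Ctz/terminal rate constant; mean ± S.D.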

[11] = AUC (0 to infinity) in F344 rat at 1 mg/kg, iv administered as single dose by LC-MS/MS method; format: ADME, organism-based; design: time infinity, dose 1 mg/kg, route intravenous; conditions: plasma; how it was run: as §2
[12] = AUClast in cynomolgus monkey at 0.3 mg/kg, iv administered as single dose by LC-MS/MS method; format: ADME, organism-based, Macaca fascicularis; design: time 0 - last, dose 0.3 mg/kg, route intravenous; conditions: plasma; how it was run: as §2
[13] = Cmax in cynomolgus monkey at 1 mg/kg, po administered as single dose by LC-MS/MS method; format: ADME, organism-based, Macaca fascicularis; design: dose 1 mg/kg, route oral; conditions: in vivo
How it was run: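 Fasted male F344 rats (146–185 g) and cynomolgus monkeys (3.48–4.29 kg), n = 4 each, received a single oral dose; monkeys had 2-week washouts. Plasma sampled up to 48 h, stored at […], assayed by LC-MS/MS with a deuterated internal standard. Cmax taken from observed data by noncompartmental analysis; mean ± S.D. (n = 3 or 4).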

[14] = AUClast in cynomolgus monkey at 10 mg/kg, po administered as single dose by LC-MS/MS method; format: ADME, organism-based, Macaca fascicularis; design: time 0 - last, dose 10 mg/kg, route oral; conditions: plasma; how it was run: as §2
[15] = Half life in F344 rat at 3 mg/kg, iv administered as single dose by LC-MS/MS method; format: ADME, organism-based; design: dose 3 mg/kg, route intravenous; conditions: in vivo
How it was run: (§3)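 Male F344 rats (146–185 g) and male cynomolgus monkeys (3.48–4.29 kg), n = 4 each, fasted overnight, received single iv or oral doses of 0.3, 1.0, 3.0 or 10.0 mg/kg. Monkeys had 2-week washouts between doses. Plasma was sampled to 48 h and assayed by LC-MS/MS with deuterated internal standard. Noncompartmental analysis: tmax observed; t1/2 by regression on ≥3 terminal log points; Vss = dose·AUMC/(AUC0–inf)²; Foral = oral/iv AUC0–inf at the same dose.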

[16] = Tmax in F344 rat at 0.3 mg/kg, po administered as single dose by LC-MS/MS method; format: ADME, organism-based; design: dose 0.3 mg/kg, route oral; conditions: in vivo; how it was run: as §3
[17] = Half life in cynomolgus monkey at 3 mg/kg, iv administered as single dose by LC-MS/MS method; format: ADME, organism-based, Macaca fascicularis; design: dose 3 mg/kg, route intravenous; conditions: in vivo; how it was run: as §3
[18] = AUClast in F344 rat at 10 mg/kg, iv administered as single dose by LC-MS/MS method; format: ADME, organism-based; design: time 0 - last, dose 10 mg/kg, route intravenous; conditions: plasma; how it was run: as §2
[19] = Half life in cynomolgus monkey at 3 mg/kg, po administered as single dose by LC-MS/MS method; format: ADME, organism-based, Macaca fascicularis; design: dose 3 mg/kg, route oral; conditions: in vivo; how it was run: as §3
[20] = Oral bioavailability in F344 rat at 3 mg/kg administered as single dose by LC-MS/MS method; format: ADME, organism-based; conditions: in vivo; how it was run: as §3
[21] = AUClast in cynomolgus monkey at 1 mg/kg, po administered as single dose by LC-MS/MS method; format: ADME, organism-based, Macaca fascicularis; design: time 0 - last, dose 1 mg/kg, route oral; conditions: plasma; how it was run: as §2
[22] = AUC (0 to infinity) in F344 rat at 3 mg/kg, po administered as single dose by LC-MS/MS method; format: ADME, organism-based; design: time infinity, dose 3 mg/kg, route oral; conditions: plasma; how it was run: as §2
[23] = Tmax in F344 rat at 1 mg/kg, po administered as single dose by LC-MS/MS method; format: ADME, organism-based; design: dose 1 mg/kg, route oral; conditions: in vivo; how it was run: as §3
[24] = Tmax in cynomolgus monkey at 0.3 mg/kg, po administered as single dose by LC-MS/MS method; format: ADME, organism-based, Macaca fascicularis; design: dose 0.3 mg/kg, route oral; conditions: in vivo; how it was run: as §3
[25] = AUC (0 to infinity) in cynomolgus monkey at 3 mg/kg, iv administered as single dose by LC-MS/MS method; format: ADME, organism-based, Macaca fascicularis; design: time infinity, dose 3 mg/kg, route intravenous; conditions: plasma; how it was run: as §2
[26] = Half life in cynomolgus monkey at 1 mg/kg, iv administered as single dose by LC-MS/MS method; format: ADME, organism-based, Macaca fascicularis; design: dose 1 mg/kg, route intravenous; conditions: in vivo; how it was run: as §3
[27] = Half life in F344 rat at 10 mg/kg, po administered as single dose by LC-MS/MS method; format: ADME, organism-based; design: dose 10 mg/kg, route oral; conditions: in vivo

## C[C@H]1O[C@@H](O[C@H]2[C@H](O)[C@@H](O)[C@@H](O[14C@H]3[14C@H](O)[14CH2]N[14C@@H]3[14CH2]O)O[C@@H]2CO)[C@H](O)[C@@H](O)[C@@H]1O
[1]
  Drug metabolism: metabolite_not_detected
[2]
  Drug metabolism: metabolite_not_detected
[3]
  Drug excretion: 80.28%
[4]
  Drug excretion: 15.32%
Rattus norvegicus
  Drug excretion: 97.94%
Cynomolgus monkey [5]
  Drug excretion: 14.5%
Cynomolgus monkey [6]
  Drug excretion: 94.29%
[7]
  Drug excretion: 81.13%
[8]
  blood plasma ratio at 5 min: 0.595
[9]
  Drug excretion: 13.34%

## C[C@H]1O[C@@H](O[C@H]2[C@H](O)[C@@H](O)[C@@H](O[C@H]3[C@H](O)CN[C@@H]3CO)O[C@@H]2CO)[C@H](O)[C@@H](O)[C@@H]1O
[10]
  AUC(0-inf): 191 ng·h/mL
[11]
  AUC(0-inf): 4930 ng·h/mL
[12]
  AUC(0-t): 2000 ng·h/mL
[13]
  Cmax: 15.3 ng/mL
[14]
  AUC(0-t): 869 ng·h/mL
[15]
  half-life: 23.6 h
[16]
  Tmax: 0.5 h
[17]
  half-life: 25.1 h
[18]
  AUC(0-t): 53000 ng·h/mL
[19]
  half-life: 2.12 h
[20]
  bioavailability: 1.73%
[21]
  AUC(0-t): 52 ng·h/mL
[22]
  AUC(0-inf): 325 ng·h/mL
[23]
  Tmax: 0.417 h
[24]
  Tmax: 1.75 h
[25]
  AUC(0-inf): 18200 ng·h/mL
[26]
  half-life: 21.4 h
[27]
  half-life: 18.3 h
